Several values for one entry are separate records, joined by “and”; a condition that tells them apart may be missing. Equal entries are not always repeated. Entries after “also recorded” stand apart in the source; their conditions may differ.
How the values were obtained:
[1] = target: 20S proteasome (Homo sapiens, UniProt P28074); experiment: Whole blood 20S proteasome activity; format: in vivo; conditions: for Emax / Time to Emax: whole blood 20S; for Maximal 20S proteasome inhibition / Time of maximal 20S proteasome inhibition after administration: whole blood, MTD 2.34 mg/m^2
Method in brief: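 Whole blood was sampled after IV bolus dosing (0.125–3.11 mg/m2) on cycle 1 days 1 and 15. 20S proteasome activity was measured by fluorogenic assay.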

[2] = test system: relapsed/refractory lymphoma; experiment: Disease response by International Working Group criteria for lymphoma; format: in vivo, human; conditions: for Duration of response: follicular lymphoma patient
Method in brief: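 CT and PET were done at screening, with repeat PET at end of cycles 2 and 4 if positive. Response was assessed at end of cycle 2, every 2 cycles to cycle 12, then every 4 cycles. Evaluable patients had measurable baseline disease and ⩾1 post-baseline assessment.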

[3] = weekly oral ixazomib, relapsed or refractory MM, after multiple dosing; cited from earlier work
[4] = Urine pharmacokinetics of ixazomib; format: in vivo, human
[5] = Plasma pharmacokinetics of ixazomib after IV bolus; format: in vivo, human; conditions: for DN AUC0–168 h: dose normalized; for DN AUC0–168 h / C0 / half-life / AUC0–168 h: plasma
[6] = test system: patients with relapsed or refractory MM; conditions: cited from earlier work
[7] = test system: patients with relapsed or refractory light-chain amyloidosis; conditions: weekly oral ixazomib; cited from earlier work
[8] = test system: patients with relapsed or refractory MM; conditions: twice-weekly oral ixazomib; cited from earlier work
[9] = day 1, IV 0.125 mg/m^2, n=1, individual value
[10] = day 1, IV 0.25 mg/m^2, n=1, individual value
[11] = day 1, IV 0.5 mg/m^2, n=1, individual value
[12] = day 1, IV 1 mg/m^2, n=1, individual value
[13] = day 15, IV 0.25 mg/m^2, n=1, individual value
[14] = day 15, IV 0.5 mg/m^2, n=1, individual value
[15] = day 15, IV 1 mg/m^2, n=1, individual value
[16] = day 15, IV 3.11 mg/m^2, n=2, individual values
[17] = day 15, IV 1.4 mg/m^2, n=4, geometric mean (%CV)
[18] = day 1, IV 1.4 mg/m^2, n=4, geometric mean (%CV)
[19] = day 1, IV 1.76 mg/m^2, n=6, geometric mean (%CV)
[20] = day 1, IV 2.34 mg/m^2, n=7, geometric mean (%CV)
[21] = day 1, IV 3.11 mg/m^2, n=5, geometric mean (%CV)
[22] = day 15, IV 2.34 mg/m^2, n=7, geometric mean (%CV)

SMILES: CC(C)C[C@H](NC(=O)CNC(=O)c1cc(Cl)ccc1Cl)B(O)O [ixazomib]
- Dose dependence of maximal whole blood 20S proteasome inhibition ([1]; 0.125–3.11 mg/m^2): dose-dependent increase
- AUE0–168 h ([1]; area under 20S inhibition vs time curve, day 1, IV 1.4 mg/m^2, n=3, mean (±s.d.)): 2000 (±1160) % inhibition/h
- Emax [1, 9]: 5.15 % inhibition
- Time to Emax [1, 9]: 0.25 h
- Emax [1, 10]: 18.5 % inhibition
- Time to Emax [1, 10]: 0.083 h
- Emax [1, 11]: 33.2 % inhibition
- Time to Emax [1, 11]: 0.1 h
- Emax [1, 12]: 50.5 % inhibition
- Time to Emax [1, 12]: 0.083 h
- Emax ([1]; day 1, IV 1.4 mg/m^2, n=3, mean (±s.d.)): 66.3 (±14.8) % inhibition
- Time to Emax ([1]; day 1, IV 1.4 mg/m^2, n=3, median (range)): 0.117 (0.1–0.133) h
- Emax ([1]; day 1, IV 1.76 mg/m^2, n=7, mean (±s.d.)): 72.2 (±8.1) % inhibition
- Time to Emax ([1]; day 1, IV 1.76 mg/m^2, n=7, median (range)): 0.083 (0.083–0.1) h
- Emax ([1]; day 1, IV 2.34 mg/m^2, n=5, mean (±s.d.)): 81.9 (±3.2) % inhibition
- Time to Emax ([1]; day 1, IV 2.34 mg/m^2, n=5, median (range)): 0.083 (0.083–0.25) h
- Emax ([1]; day 1, IV 3.11 mg/m^2, n=4, mean (±s.d.)): 80.2 (±3.6) % inhibition
- Time to Emax ([1]; day 1, IV 3.11 mg/m^2, n=4, median (range)): 0.109 (0.083–0.533) h
- Emax [1, 13]: 64.3 % inhibition
- Time to Emax [1, 13]: 0.1 h
- Emax [1, 14]: 19.2 % inhibition
- Time to Emax [1, 14]: 0.1 h
- Emax [1, 15]: 44.4 % inhibition
- Time to Emax [1, 15]: 0.083 h
- Emax ([1]; day 15, IV 1.4 mg/m^2, n=3, mean (±s.d.)): 69.8 (±10.6) % inhibition
- Time to Emax ([1]; day 15, IV 1.4 mg/m^2, n=3, median (range)): 0.083 (0.083–0.083) h
- Emax ([1]; day 15, IV 1.76 mg/m^2, n=3, mean (±s.d.)): 74.8 (±4.5) % inhibition
- Time to Emax ([1]; day 15, IV 1.76 mg/m^2, n=3, median (range)): 0.083 (0.033–0.083) h
- Emax ([1]; day 15, IV 2.34 mg/m^2, n=4, mean (±s.d.)): 79.6 (±4.9) % inhibition
- Time to Emax ([1]; day 15, IV 2.34 mg/m^2, n=4, median (range)): 0.167 (0.083–0.25) h
- Emax [1, 16]: 82.3 % inhibition and 85 % inhibition
- Time to Emax [1, 16]: 0.083 h and 0.117 h
- Maximal 20S proteasome inhibition ([1]; day 1): 82%
- Time of maximal 20S proteasome inhibition after administration ([1]; day 1): 5 min
- Maximal 20S proteasome inhibition ([1]; day 15): 80%
- Time of maximal 20S proteasome inhibition after administration ([1]; day 15): 10 min
- Patients achieving responses (CR or PR) ([2]; 26 evaluable patients): five
- Duration of response ([2]; 1.4 mg/m^2): 24.1 months
- Duration of response ([2]; 2.34 mg/m^2): 2 months
- Responders among follicular lymphoma patients ([2]; one complete and three partial responses): 4/11 and 4 of 11
- Responders among peripheral T-cell lymphoma patients ([2]; partial response): 1/4
- Median duration of stable disease ([2]; six patients, range 1.7–5.4): 3.6 months
- Terminal half-life [3]: 96 to 288 h
- Fraction of ixazomib excreted unchanged in urine ([4]; 25 patients, days 1 and 15, 0 to 4 h): < 1 % of the administered dose
- CL renal ([4]; human, urine, intravenous): < 8.5 mL/min
- Dose proportionality of plasma exposure ([5]; 0.5–3.11 mg/m^2): increased dose proportionally; also recorded: dose-proportionality of ixazomib exposure
- Accumulation of ixazomib between day 1 and day 15 doses ([5]; AUC0–168 h, Figure 1d): approximately twofold
- Accumulation ratio [5, 17]: 2.17 (7)
- Accumulation ratio ([5]; day 15, IV 2.34 mg/m^2, n=6, geometric mean (%CV)): 2.27 (15)
- Accumulation ratio [5, 16]: 2.02 and 2.21
- DN AUC0–168 h [5, 18]: 221 (41) hr/ng/ml/mg
- DN AUC0–168 h [5, 19]: 259 (49) hr/ng/ml/mg
- DN AUC0–168 h [5, 20]: 257 (50) hr/ng/ml/mg
- DN AUC0–168 h [5, 21]: 278 (46) hr/ng/ml/mg
- DN AUC0–168 h [5, 14]: 151 h/ng/mL/mg
- DN AUC0–168 h [5, 15]: 385 h/ng/mL/mg
- DN AUC0–168 h [5, 17]: 481 (34) hr/ng/ml/mg
- DN AUC0–168 h [5, 22]: 500 (55) hr/ng/ml/mg
- C0 ([5]; human, iv, 0.25 mg/m2, C0, plasma, day 1, IV 0.25 mg/m^2, n=1, individual value): 0.0594 µg/mL
- C0 ([5]; human, iv, 1 mg/m2, C0, plasma, day 15, IV 1 mg/m^2, n=1, individual value): 0.383 µg/mL
- C0 ([5]; human, iv, 1.4 mg/m2, C0, plasma, day 1, IV 1.4 mg/m^2, n=4, geometric mean (%CV)): 0.714 µg/mL
- C0 ([5]; human, iv, 1.4 mg/m2, C0, plasma, day 15, IV 1.4 mg/m^2, n=4, geometric mean (%CV)): 0.497 µg/mL
- half-life ([5]; human, iv, 1.4 mg/m2, t½, terminal disposition phase half-life, day 15, IV 1.4 mg/m^2, n=4, geometric mean (%CV)): 209 h
- C0 ([5]; human, iv, 1.76 mg/m2, C0, plasma, day 1, IV 1.76 mg/m^2, n=7, geometric mean (%CV)): 0.542 µg/mL
- C0 ([5]; human, iv, 1.76 mg/m2, C0, plasma, day 15, IV 1.76 mg/m^2, n=3, geometric mean (%CV)): 0.499 µg/mL
- half-life ([5]; human, iv, 1.76 mg/m2, t½, terminal disposition phase half-life, day 15, IV 1.76 mg/m^2, n=3, geometric mean (%CV)): 146 h
- C0 ([5]; human, iv, 2.34 mg/m2, C0, plasma, day 15, IV 2.34 mg/m^2, n=7, geometric mean (%CV)): 0.803 µg/mL
- half-life ([5]; human, iv, 2.34 mg/m2, t½, terminal disposition phase half-life, day 15, IV 2.34 mg/m^2, n=7, geometric mean (%CV)): 108 h
- C0 ([5]; human, iv, 3.11 mg/m2, C0, plasma, day 1, IV 3.11 mg/m^2, n=5, geometric mean (%CV)): 0.961 µg/mL
- C0 ([5]; human, iv, 3.11 mg/m2, C0, plasma, day 15, IV 3.11 mg/m^2, n=2, individual values): 1.11 µg/mL
- half-life ([5]; human, iv, 3.11 mg/m2, t½, terminal disposition phase half-life, day 15, IV 3.11 mg/m^2, n=2, individual values): 97.9 h
- half-life ([5]; human, iv, Terminal half-life, after multiple dosing, weekly IV): 96 to 288 h
- Rapid initial disposition phase over by ([5]; multi-phasic disposition after IV administration): ≤ 4 h
- AUC0–168 h [5, 18]: 637 (30) hr/ng/ml
- AUC0–168 h [5, 19]: 821 (48) hr/ng/ml
- AUC0–168 h [5, 20]: 1060 (37) hr/ng/ml
- AUC0–168 h [5, 21]: 1680 (39) hr/ng/ml
- AUC0–168 h [5, 14]: 175 h/ng/mL
- AUC0–168 h [5, 15]: 732 h/ng/mL
- AUC0–168 h [5, 17]: 1390 (24) hr/ng/ ml
- AUC0–168 h [5, 22]: 2110 (41) hr/ng/ ml
- AUC0–168 h [5, 16]: 2090 h/ng/mL and 3080 h/ng/mL
- C0 [5, 16]: 1.28 µg/mL
- Any-grade drug-related PN, patients ([6]; weekly oral ixazomib in MM): 20%
- Drug-related grade 3 PN, patients ([6]; weekly oral ixazomib in MM): 2%
- Rate of drug-related AEs in the Skin and subcutaneous tissue disorders System Organ Class ([6]; weekly oral ixazomib, relapsed or refractory MM): 22%
- Rate of all-cause rash/maculopapular rash [7]: 18%
- Rate of drug-related rash [8]: 28%
- Rate of drug-related skin and subcutaneous tissue disorders [8]: 40%

From PMC4220649 (Blood Cancer Journal, 2014)
